Three compounds from ChEMBL document CHEMBL1141198, “Design and synthesis of tri-ring P3 benzamide-containing aminonitriles as potent, selective, orally effective inhibitors of cathepsin K” (J Med Chem, 2005) can be followed below.

One data set deals with Cathepsin B (Homo sapiens, UniProt P07858). The data set can be described thus: Inhibitory constant against human cathepsin B using Boc-Leu-Lys-Arg-AMC substrate. Particulars: read-out: Ki app.
For a further data set, the target named is Procathepsin L (Homo sapiens, UniProt P07711). The data set can be described thus: Inhibitory constant against human cathepsin L using Z-Phe-Arg-AMC substrate. Particulars: read-out: Ki app. Summed up: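 Recombinant human cathepsin L at 500 pM in 50 mM MES pH 5.5, 2.5 mM DTT, 2.5 mM EDTA, 10% DMSO. Enzyme preincubated with inhibitor (8 concentrations) 30 min at 21–24 °C. Reaction started with 10 μM Z-Phe-Arg-AMC; AMC fluorescence (ex 355/em 460 nm) over first ~5 min. Ki(app) fitted with Morrison tight-binding model.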
Procathepsin L, sequence (P07711 whole entry): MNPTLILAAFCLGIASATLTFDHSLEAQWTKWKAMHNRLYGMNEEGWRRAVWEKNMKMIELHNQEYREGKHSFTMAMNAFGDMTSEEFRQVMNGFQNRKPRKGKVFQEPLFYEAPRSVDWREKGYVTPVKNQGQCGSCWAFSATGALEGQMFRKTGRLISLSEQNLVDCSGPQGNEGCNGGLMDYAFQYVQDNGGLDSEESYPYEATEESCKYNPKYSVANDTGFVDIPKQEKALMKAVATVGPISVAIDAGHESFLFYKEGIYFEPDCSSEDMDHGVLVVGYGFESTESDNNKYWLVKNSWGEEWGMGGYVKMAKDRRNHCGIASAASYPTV

A further data set addresses Cathepsin S (Homo sapiens, UniProt P25774). The data set can be described thus: Inhibitory constant against human cathepsin S using Z-Val-Val-Arg-AMC substrate. Particulars: read-out: Ki app. Summed up:
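Recombinant human cathepsin S at 500 pM in 50 mM MES pH 6.5, 2.5 mM β-mercaptoethanol, 2.5 mM EDTA, 100 mM NaCl, 0.001% BSA, 10% DMSO. 30 min enzyme–inhibitor preincubation at 21–24 °C, 8 inhibitor concentrations. Started with 60 μM Z-Val-Val-Arg-AMC; initial rates by AMC fluorescence (ex 355/em 460). Ki(app) by Morrison tight-binding fit.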

The next data set concerns Osteoclast. The data set can be described thus: In vitro bone resorption in isolated rabbit osteoclasts. Format: functional, cell-based. Particulars: Oryctolagus cuniculus. Summed up: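 Bovine bone degraded by isolated rabbit osteoclasts; collagen degradation read by ELISA. 8-point dose–response curves; IC50 derived.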
A short description of data set [1]: Plasma clearance in rat administered with 0.5 mg/kg, iv. Format: ADME, organism-based. Also noted: dose 0.5 mg/kg, route intravenous. Summed up:
(§1)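 Rats, three per study, cassette iv dosing of up to four compounds. Formulation DMSO (<20%), PEG 400 (<20%) and water at 0.5 mg/mL per compound, given at 1 mL/kg for 0.5 mg/kg per compound.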

Data set [2] in a line: Volume of distribution in rat administered with 0.5 mg/kg, iv. Format: ADME, organism-based. Also noted: dose 0.5 mg/kg, route intravenous. Particulars: in vivo, read-out: Vss. Summed up:
as §1

The test system of data set [3] is Rattus norvegicus. The data set can be described thus: Mean residence time in rat administered with 0.5 mg/kg, iv. Set-up: dose 0.5 mg/kg. Format: functional, organism-based. Summed up:
as §1

For data set [4], the system named is Rattus norvegicus. The data set can be described thus: Terminal half-life in rat administered with 0.5 mg/kg, iv. Format: functional, organism-based. Set-up: dose 0.5 mg/kg. Summed up:
as §1

Data set [5] in a line: Maximum concentration in rat administered with 0.5 mg/kg, iv. Format: ADME, organism-based. Set-up: dose 0.5 mg/kg, route intravenous. Particulars: in vivo.
The test system of data set [6] is Rattus norvegicus. The data set can be described thus: Oral bioavailability in rat. Format: functional, organism-based. The method in brief:
(§2)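 Single-compound rat PK: 0.5 mg/kg iv and 10 mg/kg oral. Bioavailability from oral versus iv exposure.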

The subject of data set [7] is Rattus norvegicus. The data set can be described thus: Terminal half-life in rat administered with 10 mg/kg, po. Format: functional, organism-based. Also noted: dose 10 mg/kg. The method in brief: as §2
In data set [8] the test system is Rattus norvegicus. The data set can be described thus: Time of peak concentration post-dose in rat administered with 10 mg/kg, po. Format: functional, organism-based. Also noted: dose 10 mg/kg. The method in brief: as §2
The target of data set [9] is Cathepsin K (Homo sapiens) (UniProt P43235). The data set can be described thus: Inhibitory constant against human cathepsin K using Z-Phe-Arg-AMC substrate. Particulars: read-out: Ki app.
The next data set relates to Rhesus monkey. The data set can be described thus: Reduction of collagen breakdown products in ovariectomized rhesus monkey dosed at 15, 3 and 0.6 mg/kg, po. Also noted: scale not given: the % may be the effect or the level left. Format: functional, Macaca mulatta. The method in brief: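 OVX rhesus monkeys (mean age 15 y, 3 y post-surgery): vehicle 1% carboxymethylcellulose po qd 2 days, then compound po qd 8–11 days at 15, 3 or 0.6 mg/kg, then 3 days vehicle. Controls on vehicle for 13 days. 24-h urine collected pre-dose, during dosing and 10–17 days after; urinary NTx normalized to creatinine (nM/mM).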

A further data set addresses T1, Cathepsin K (Oryctolagus cuniculus, UniProt P43236).
T1 sequence (P43236 whole entry): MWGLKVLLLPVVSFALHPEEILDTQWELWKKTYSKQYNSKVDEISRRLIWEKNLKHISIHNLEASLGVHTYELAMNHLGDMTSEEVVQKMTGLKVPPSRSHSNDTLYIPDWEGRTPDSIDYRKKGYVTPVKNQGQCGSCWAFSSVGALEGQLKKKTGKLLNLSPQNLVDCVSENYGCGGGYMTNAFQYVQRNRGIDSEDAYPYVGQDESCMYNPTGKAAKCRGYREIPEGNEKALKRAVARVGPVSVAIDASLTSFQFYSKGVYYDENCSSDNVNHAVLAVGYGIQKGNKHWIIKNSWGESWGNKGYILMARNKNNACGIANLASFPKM
The data set can be described thus: Inhibitory constant against rabbit cathepsin K using Z-Phe-Arg-AMC substrate. Particulars: read-out: Ki app.

The species entered for data set [10] is Rattus norvegicus. The data set can be described thus: Terminal half-life in rat. Format: functional, organism-based.
Data set [11] can be described thus: Maximum concentration in rat administered with 20 mg/kg, po. Set-up: dose 20 mg/kg, route oral. Format: ADME, organism-based. Particulars: in vivo.
The nature of data set [12]: Maximum concentration in rat administered with 10 mg/kg, po. Particulars: in vivo. Also noted: dose 10 mg/kg, route oral. Format: ADME, organism-based. The method in brief: as §2

Molecules are shown by their SMILES.

Cathepsin S, sequence (P25774 whole entry): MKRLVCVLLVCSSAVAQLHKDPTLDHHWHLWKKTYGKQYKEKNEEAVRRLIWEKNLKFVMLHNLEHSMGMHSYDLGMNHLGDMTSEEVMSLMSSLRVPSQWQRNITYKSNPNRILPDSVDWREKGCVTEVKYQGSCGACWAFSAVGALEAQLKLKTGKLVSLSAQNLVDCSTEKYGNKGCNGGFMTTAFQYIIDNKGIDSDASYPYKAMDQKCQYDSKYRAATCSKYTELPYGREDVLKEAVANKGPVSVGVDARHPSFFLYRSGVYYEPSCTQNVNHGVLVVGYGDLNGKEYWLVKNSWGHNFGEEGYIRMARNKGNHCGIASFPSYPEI

For `N#CCNC(=O)C1(NC(=O)c2ccc(-c3ccc(N4CCNCC4)cc3)cc2)CCCCC1`, the Ki on Cathepsin B was 420 nM; on Procathepsin L it was 7900 nM; on Cathepsin S it was 4900 nM; in [9], under 0.25 nM. Also, the midpoint of inhibition in the data set on Osteoclast, the IC50, lay at 77 nM. In addition, in data set [1], the clearance (commonly the rate of elimination divided by the concentration) was found to be 71 mL/min/kg. Further, in [2], the Vd stood at 7.23 L/kg. Besides, the MRT in the data set with Rattus norvegicus [3] was determined as 1.73 h. Besides, the T1/2 in the data set on Rattus norvegicus [4] was 1.4 h; in the data set on Rattus norvegicus [7], 1.88 h. Also, in data set [5], the Cmax (usually the maximum level reached in the sampled fluid or tissue) worked out at 500 nM. Also, the bioavailability with Rattus norvegicus [6] came out at 21%. Moreover, the Tmax with Rattus norvegicus [8] amounted to 2 h.

With `CN1CCN(c2nc(-c3ccc(C(=O)NC4(C(=O)NCC#N)CCCCC4)cc3)cs2)CC1`, the Activity in the data set with Rhesus monkey is 76%. Also, the Ki at Cathepsin K was 0.5 nM; on Cathepsin B, 1000 nM; on Procathepsin L it was 6000 nM; at Cathepsin S, 47000 nM; in data set [9], 0.2 nM. Moreover, the IC50 (usually the point on the concentration scale where inhibition reaches its midpoint) in the data set with Osteoclast was 5 nM. Further, the bioavailability in the data set on Rattus norvegicus [6] was 68%. The T1/2 in the data set listed under Rattus norvegicus [10] is 3.4 h. Further, in data set [11], the Cmax came to 1400 nM.

For `CC(C)(C)N1CCN(c2nc(-c3ccc(C(=O)NC4(C(=O)NCC#N)CCCCC4)cc3)cs2)CC1`, the Ki at Cathepsin B was 910 nM; on Procathepsin L it was 8800 nM; on Cathepsin S, 19000 nM; in [9], 0.29 nM. In the data set with Osteoclast, this compound came in with an IC50 of 1 nM. The bioavailability in the data set with Rattus norvegicus [6] is 44%. This compound yielded a Cmax in data set [12] of 800 nM. The compound also yielded a T1/2 in the data set filed under Rattus norvegicus [10] of 1.67 h.
